Screening results as filed in PubChem BioAssay.
Lipid droplet: modulators of hepatic lipid droplet formation. hit rate 0.4% among 240,000. inhibition, % at 6.5 µM. AML12 mouse hepatocytes, oleate lipid droplets, BODIPY imaging. AID 1656;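 active means lipid droplet intensity inhibited by at least 50%, with more than 500 cells counted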
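Test system: AML12 mouse liver cells; schedule: overnight exposure; technique: high-content imaging of BODIPY-stained droplets and DAPI nuclei; read-out: % inhibition of corrected integrated BODIPY droplet signal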
p-CIP stab down: compounds decreasing mouse p/CIP protein stability. F442A p/CIP-EGFP cells, EGFP fluorescence, 16 h. hit rate 0.01% among 290,000. decrease of EGFP signal, % at 10 µM. Q05BA5;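 active means EGFP signal decrease of at least 30% at 10 µM or well 3 SD below plate mean, unless failing retest; inactive means the rest, including hits failing retest or dose response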
Target sequence (Q05BA5 1-1403): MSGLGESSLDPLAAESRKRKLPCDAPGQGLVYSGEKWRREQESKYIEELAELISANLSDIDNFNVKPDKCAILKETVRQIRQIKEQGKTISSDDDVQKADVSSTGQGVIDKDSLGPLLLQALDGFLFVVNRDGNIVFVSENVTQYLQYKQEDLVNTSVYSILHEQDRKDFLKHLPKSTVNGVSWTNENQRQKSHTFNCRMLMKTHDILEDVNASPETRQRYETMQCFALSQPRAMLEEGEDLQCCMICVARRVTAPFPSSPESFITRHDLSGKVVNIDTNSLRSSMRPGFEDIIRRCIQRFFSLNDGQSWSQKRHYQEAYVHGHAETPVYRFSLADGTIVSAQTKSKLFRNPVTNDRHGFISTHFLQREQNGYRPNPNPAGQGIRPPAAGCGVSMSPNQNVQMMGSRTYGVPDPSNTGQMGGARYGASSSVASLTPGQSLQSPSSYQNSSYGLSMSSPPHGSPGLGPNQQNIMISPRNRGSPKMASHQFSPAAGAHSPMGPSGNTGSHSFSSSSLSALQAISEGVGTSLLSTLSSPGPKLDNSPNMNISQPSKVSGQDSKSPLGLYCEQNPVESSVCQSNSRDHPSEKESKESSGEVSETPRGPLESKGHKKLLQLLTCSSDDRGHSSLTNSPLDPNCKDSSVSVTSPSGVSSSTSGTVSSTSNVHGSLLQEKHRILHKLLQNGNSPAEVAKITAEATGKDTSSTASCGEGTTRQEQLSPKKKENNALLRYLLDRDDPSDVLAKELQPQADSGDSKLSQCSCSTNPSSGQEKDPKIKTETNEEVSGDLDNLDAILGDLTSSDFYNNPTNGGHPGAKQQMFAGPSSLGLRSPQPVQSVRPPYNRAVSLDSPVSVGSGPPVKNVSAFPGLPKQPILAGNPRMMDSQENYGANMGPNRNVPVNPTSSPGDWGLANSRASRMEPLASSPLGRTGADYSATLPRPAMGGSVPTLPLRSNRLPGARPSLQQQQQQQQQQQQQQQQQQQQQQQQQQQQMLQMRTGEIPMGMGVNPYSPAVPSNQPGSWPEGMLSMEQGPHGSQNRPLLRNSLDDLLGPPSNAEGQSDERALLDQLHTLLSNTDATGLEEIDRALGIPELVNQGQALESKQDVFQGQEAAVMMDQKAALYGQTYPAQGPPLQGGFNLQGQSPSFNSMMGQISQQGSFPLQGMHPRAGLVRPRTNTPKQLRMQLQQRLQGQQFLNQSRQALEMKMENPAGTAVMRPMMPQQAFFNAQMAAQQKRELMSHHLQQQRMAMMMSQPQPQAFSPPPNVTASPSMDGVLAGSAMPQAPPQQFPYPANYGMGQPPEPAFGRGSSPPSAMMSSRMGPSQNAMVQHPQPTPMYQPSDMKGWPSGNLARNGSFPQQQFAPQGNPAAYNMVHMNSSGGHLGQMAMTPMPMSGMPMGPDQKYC
Mdm2 ligase inh: inhibitors of human Mdm2 E3 ubiquitin ligase; signal enhancement, % at 5 µM; hit rate 0.11% among 210,000; cell-based MDM2 ubiquitination luciferase reporter, 2 h; 0 = plate control, 100 = twice control, blank-subtracted;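 active means signal enhancement of 30% or more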;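 further: luminescence tracks abundance of the self-degrading MDM2-luciferase fusion protein; higher signal means inhibition of MDM2 E3 ligase activity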
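Material: stable MDM2–luciferase fusion reporter cells / Quantity: 2000 cells/well / Dosing: single 5 µM compound dose, 0.2% final DMSO / Buffer or medium: DMEM / Schedule: 4 h cell settling then 2 h compound exposure, 37 °C / Detection: luminescence with SteadyLite reagent, 15 min at room temperature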
Lipid drop inh: confirmation of inhibitors of hepatic lipid droplet formation; shares compounds with Lipid droplet; AML12 mouse hepatocytes, BODIPY lipid droplet imaging; droplets induced with 100 µM oleic acid; inhibition, % at 5.2 µM; hit rate 65% among 870; AID 463183;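 active means inhibition of lipid droplet metric at least 50%, with more than 300 cells in each of four replicates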
AML12 tox img: toxic to AML12 mouse hepatocytes in counter-screen. hit rate 3% among 870. shares compounds with Lipid droplet. DAPI nuclear morphology cytotoxicity imaging; hits give high values; cells fed 100 µM oleate overnight. AID 463200. z-score at 5 µM; in the data active means z-score above about 6.3;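 further: compound exposure lasted overnight at 37 °C before fixation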
AML12 tox conf: confirmation of cytotoxicity in AML12 mouse hepatocytes; shares compounds with Lipid droplet; AML12 mouse hepatocyte viability, ATP luminescence; cells loaded with 100 µM oleic acid; cytotoxicity, % at 50 µM; 530 tested, under 10 active; AID 463219;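 active means cytotoxicity above 50% in each of four replicates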;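 further: compound exposure lasted overnight at 37 °C before the ATP read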
Each line names hits and unclear results; the compound was inactive in the other large screens (follow-up assays come after a bar, where shown); ! = repeats disagree. This is one part of a sample in which hits are shown more often than they occur.

CCOC(=O)C1=C(C)NC(C)=C(C(=O)OCC)C1c1sccc1C	none (no result: Lipid droplet)
O=[N+]([O-])c1ccccc1CCc1cnc(Cl)s1	none (no result: Lipid droplet, Mdm2 ligase inh)
Cc1cc(C(=O)OCC(=O)Nc2nc(-c3ccccc3)cs2)c(C)o1	none (no result: Lipid droplet)
COc1ccc(/C=C\C(=O)NCc2ccc3[nH]c(C)cc3c2)cc1OC	Lipid droplet 73.9 (no result: Mdm2 ligase inh) | Lipid drop inh 95.9 | AML12 tox img inactive | AML12 tox conf inactive
Cc1ccc2c(=O)cc(C(=O)NCc3ccccc3)oc2c1C	none (no result: Mdm2 ligase inh)
Cc1cc2nn(-c3ccc(F)cc3)nc2cc1N	none (no result: Mdm2 ligase inh)
CCOC(=O)c1ccc(N2CCN(c3ccccc3F)CC2)c(NC(=O)Nc2ccccc2)c1	Lipid droplet 52.1 | Lipid drop inh 100.0 | AML12 tox img inactive | AML12 tox conf inactive
Cc1cc(-c2ccc(C)c(S(=O)(=O)NCc3ccc(OC(C)C)cc3)c2)on1	none (no result: Mdm2 ligase inh)
CCCC(=O)Nc1cccc(C(=O)Nc2ccccc2OCC)c1	Lipid droplet 72.8 | Lipid drop inh 98.9 | AML12 tox img inactive
CC(NC(=O)[C@@H](C)NC(=O)[C@@H]1Cc2ccccc2CN1C(=O)OC(C)(C)C)c1ccccc1 (some centres undefined)	Lipid droplet 68.5 (no result: Mdm2 ligase inh) | Lipid drop inh 76.1 | AML12 tox img inactive | AML12 tox conf inactive
COc1ccc2c(c1)-c1c(ssc1=S)C(C)(C)N2C(=O)CSC1=NCCS1	none
CC(=O)C1=C(C)N2CCN=C2S1	none
CC(C)CCN(CC(=O)NC(C)(C)C)C(=O)C(=O)Nc1ccc2c(c1)OCCO2	none
CCCCNC(=S)N1CCC(Cc2ccccc2)CC1	none (no result: Mdm2 ligase inh)
COc1ccc(NC(=O)Cc2c(C)n(C(=O)c3ccc(Cl)cc3)c3ccc(OC)cc23)cc1	Lipid droplet 82.7 | Lipid drop inh 98.3 | AML12 tox img inactive
O=C(Nc1nc(-c2ccccn2)cs1)c1ccco1	none
NC(=O)c1ccccc1NC(=O)CSc1nc2c(c(=O)[nH]1)CCCC2	none (no result: Mdm2 ligase inh)
COc1ccc(CCN(C)C2CCCN(C(=O)c3sccc3C)C2)cc1OC (centres undefined)	none (no result: Mdm2 ligase inh)
Cc1ccsc1C(=O)Nc1ccc(C(=O)O)cc1	none
CC(C)(C)CC(=O)Nc1ccc(S(=O)(=O)N2CCCC2)cc1	none
CN(C)C(=O)c1ccc(-n2cnc3ccccc3c2=O)cc1	none
CC(C)(C)SCCNS(=O)(=O)c1ccc(C#N)cc1	none
Cc1cccc(C)c1NC(=O)CN1C(=O)N(C)Cc2ccccc21	none
Cc1ccc(C(C(=O)NC2CCCCC2)N(C(=O)c2csnn2)C2CCCC2)o1 (centres undefined)	Lipid droplet 52.1 | Lipid drop inh 81.2 | AML12 tox img inactive | AML12 tox conf inactive
CC(C)CCN1CCN(Cc2nc3c(s2)CCCC3)CC1CCO (centres undefined)	none
Cc1ccccc1OCc1n(CC(=O)OC2CC(C)CCC2C(C)C)c2ccccc2[n+]1C (centres undefined)	Lipid droplet 53.9! | Lipid drop inh inactive | AML12 tox img inactive
CCOC(=O)Cn1cnc2scc(-c3ccc(C)cc3)c2c1=O	none (no result: Mdm2 ligase inh)
C=CCN1C(=O)c2ccccc2Sc2ccc(C(=O)NCC(OC)OC)cc21	Lipid droplet 54.7 (no result: Mdm2 ligase inh) | Lipid drop inh inactive | AML12 tox img inactive
Cc1ccc(C(C(=O)NC2CCCC2)N(C(=O)c2csnn2)C2CCCC2)o1 (centres undefined)	none (no result: Lipid droplet)
COc1cc(NC(=O)c2ccco2)c(OC)cc1NC(=O)CCC(=O)Nc1cc(C)cc(C)c1	Lipid droplet 96.7 | Lipid drop inh 106.8 | AML12 tox img inactive | AML12 tox conf 56.3
CCOc1ccccc1NC(=O)CCC(=O)Nc1ccccc1OCC	Lipid droplet 60.2 | Lipid drop inh 93.9 | AML12 tox img inactive | AML12 tox conf inactive
CCOc1ccc2c(c1)-c1c(ssc1=S)C(C)(C)N2C(=O)c1ccco1	Lipid droplet 74.6 | Lipid drop inh 89.9 | AML12 tox img 21.1
O=c1[nH]c2cc3c(cc2cc1CN(Cc1nnnn1CC1CCCO1)C1CCCCC1)OCO3 (centres undefined)	none
COc1ccc(NC(=O)c2sccc2C)cn1	Lipid droplet 60.4 | Lipid drop inh inactive | AML12 tox img inactive
COc1cc(NC(=O)c2ccco2)c(OC)cc1NC(=O)CCC(=O)Nc1cc(C)ccc1C	none (no result: Lipid droplet)
CCOc1ccc(CC(=O)Nc2ccc(NC(=O)c3ccco3)cc2)cc1OCC	Lipid droplet 56.9 | Lipid drop inh 98.2 | AML12 tox img inactive | AML12 tox conf inactive
Cc1nc(NC(=O)c2ccc(OCC(C)C)cc2)sc1Cc1ccc2c(c1)OCO2	Lipid droplet 62.7 | Lipid drop inh 97.7 | AML12 tox img inactive | AML12 tox conf inactive
Cc1cc(C(=O)OC(C)C(=O)Nc2nc(-c3ccccc3)cs2)c(C)o1 (centres undefined)	Lipid droplet 86.6 | Lipid drop inh 110.7 | AML12 tox img inactive | AML12 tox conf inactive
CCc1cc(SC#N)cc(CC)c1NC(=O)CCl	Lipid droplet 81.0 | Lipid drop inh 78.6 | AML12 tox img inactive | AML12 tox conf inactive
O=C(Cn1c2ccc(F)cc2c2nc3n(c(=O)c21)CCS3)NCC1CCCO1 (centres undefined)	none (no result: Mdm2 ligase inh)
O=C(Nc1ccc(NC(=O)c2cc3ccccc3o2)cc1)c1ccco1	Lipid droplet 70.3 (no result: Mdm2 ligase inh) | Lipid drop inh 64.6 | AML12 tox img inactive | AML12 tox conf inactive
COc1ccc(-c2nc(N)c(C#N)c(-c3cccnc3)c2C)cc1	none
COCCn1c(SCC(=O)Nc2sccc2C(N)=O)nnc1-c1ccncc1	none
COc1ccc(NC(=O)CSc2nnc3c4c(nc(-c5ccccc5)n23)CC(C)(C)OC4)cc1	none
CCOc1ccc(C)cc1S(=O)(=O)n1cnc2ccccc21	none (no result: Mdm2 ligase inh)
CCCOc1ccc(-c2csc(NC(=O)CN3C(=O)CCC3=O)n2)cc1	Lipid droplet 94.9 | Lipid drop inh 109.0 | AML12 tox img inactive
CCOc1cc(N2CCOCC2)c(OCC)cc1NC(=O)COC(=O)c1cccc2ccccc12	Lipid droplet 54.6 | Lipid drop inh 100.9 | AML12 tox img inactive
CCOc1cc(N2CCOCC2)c(OCC)cc1NC(=O)Cc1ccccc1	none
O=C(Cc1c(F)cccc1Cl)Nc1nccs1	none (no result: Mdm2 ligase inh)
CCOC(=O)c1ccc(NC(=O)Cn2nnc(-c3ccccc3)n2)cc1	none (no result: Lipid droplet)
COc1cc(/C=C\C(=O)NCc2ccc3[nH]c(C)cc3c2)cc(OC)c1OC	none (no result: Mdm2 ligase inh)
CN(C)c1ccc(C(=O)N2CCCC2)cc1	none
C#CCOCCOCCOCCNc1nc(N2CCN(C(=O)[C@H](CCCCN)n3cc([C@@H](N)CO)nn3)CC2)nc(N2CCN(C(=O)[C@H](Cc3cc4ccccc4[nH]3)n3cc([C@@H](N)CC(C)C)nn3)CC2)n1	none (no result: Mdm2 ligase inh)
Cc1ccc(CCNC(=O)c2nc(CS(=O)(=O)c3ccc(Cl)cc3)no2)cc1	none (no result: Mdm2 ligase inh)
